Drawing on ChEMBL document CHEMBL3272300, “Mapping the dopamine receptor. 1. Features derived from modifications in ring E of the neuroleptic butaclamol” (J Med Chem, 1979), this text covers Activity, minimal effective dose and ED50 for eight molecules.

Data set [1] deals with Rattus norvegicus. In words: Induction of catalepsy in Sprague-Dawley rat at 5 mg/kg, ip measured after 1 to 24 hrs. In kind it is organism-based. Also on record: dose 5 mg/kg, route intraperitoneal. The note with it: in vivo. Summed up: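 Rats (160–180 g), six per group, dosed ip at 5 mg/kg. Catalepsy scored at 1, 2, 4, 6 and 24 h by Wirth stages III and IV; highest mean cataleptic score given as percent of maximum attainable score.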

Data set [2] deals with Rattus norvegicus. In words: Behavioral effect in ip dosed Sprague-Dawley rat assessed as inhibition of d-amphetamine-induced stereotyped behaviour compound administered 15 mins post challenge measured every 15 mins for 4 hrs post challenge. The data set is classed as functional. To be noted: read-out: MED. The essentials:
(§1)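 Rats (160–180 g), groups of four or more, given d-amphetamine 10 mg/kg ip, then graded ip doses of test agent or vehicle 15 min later; highest dose 20 mg/kg. Behaviour scored 0 (normal), 1 (excited), 2 (stereotyped) every 15 min for 4 h after amphetamine. MED = lowest dose antagonizing all amphetamine behavioural effects over the 4-h period.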

The test system of the next data set is Mus musculus. In words: Inhibition of isolation-induced fighting behaviour in ip dosed Swiss albino mouse measured after 30 mins to 3 hrs. The data set is classed as functional. The essentials:
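Albino mice (14–16 g) isolated 4–5 weeks; pairs showing maximal fighting in a morning control session were dosed ip and retested at 30 min and 3 h in 5-min observations. All-or-none: effective if no fighting episode; ED50 = dose abolishing fighting in 50% of pairs, by Litchfield–Wilcoxon.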

Data set [3] relates to Rattus norvegicus. In words: Inhibition of epinephrine-induced mortality in ip dosed Sprague-Dawley rat compound administered 1 hr prior challenge measured over 24 hrs. In kind it is functional. Summed up: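 Groups of six or more rats (220–225 g) given graded ip doses; 1 h later epinephrine bitartrate 0.25 mg/kg iv, a dose lethal to untreated rats. Deaths recorded over 24 h. Protective ED50 (dose protecting 50% of rats from lethality) calculated by Litchfield–Wilcoxon method.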

Data set [4] relates to Rattus norvegicus. In words: Behavioral effect in ip dosed Sprague-Dawley rat assessed as reduction in conditioned avoidance response compound administered 30 mins prior testing. In kind it is functional. Summed up: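 Morpurgo discrimination box: trained rats (250–400 g) must leave start chamber for lighted exit within 10 s or get shock. Two-trial control session before dosing; graded ip doses to groups of six or more; ten trials run 30 min post-injection. Avoidance failures expressed as percent of trials; ED50 = dose giving 50% failure.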

Data set [5] has as its system Rattus norvegicus. The experiment in a line: Behavioral effect in Sprague-Dawley rat assessed as inhibition of d-amphetamine-induced stereotyped behaviour at 20 mg/kg, ip administered 15 mins post challenge measured every 15 mins for 4 hrs post challenge. In kind it is functional, organism-based. Also on record: dose 20 mg/kg. The essentials: as §1

Activity calls are given as the source filed them. The rule behind the calls is not given here.

Take `CC(C)(C)[C@]1(O)CCN2C[C@H]3c4ccccc4CCc4cccc(c43)[C@@H]2C1` [BUTACLAMOL]: in the data set with Rattus norvegicus [1], the Activity is 60%. For the same molecule, the minimal effective dose in the data set with Rattus norvegicus [2] was determined as 0.62 mg/kg. The ED50 was 1.9 mg/kg with Mus musculus, 15 mg/kg in the data set with Rattus norvegicus [3] and 0.64 mg/kg with Rattus norvegicus [4].

In the case of `O[C@H]1CCN2C[C@H]3c4ccccc4CCc4cccc(c43)[C@@H]2C1` (relative stereo), the outcome in the data set on Rattus norvegicus [5] was inactive.

As to `c1ccc2c(c1)CCc1cccc3c1[C@H]2CN1CCCC[C@@H]31`, the result with Rattus norvegicus [5] was inactive.

Turning to `c1ccc2c(c1)CCc1cccc3c1[C@H]2CN1CCC2(C[C@@H]31)OCCO2` (relative stereo), the result in the data set with Rattus norvegicus [5] was inactive.

Take `CC(C)(C)C1CCN2C[C@H]3c4ccccc4CCc4cccc(c43)[C@H]2C1` (relative stereo): in the data set on Rattus norvegicus [5], the result was inactive.

Turning to `CC(C)(C)[C@]1(O)CC[C@H]2c3cccc4c3[C@@H](CN2C1)c1ccccc1CC4` (relative stereo), the result in the data set on Rattus norvegicus [5] was inactive.

On to `CC(C)(C)[C@@]1(O)CC[C@@H]2c3cccc4c3[C@@H](CN2C1)c1ccccc1CC4` (relative stereo), for which the outcome in the data set on Rattus norvegicus [5] was inactive.

Consider `CC(C)(C)C1CCN2C[C@H]3c4ccccc4CCc4cccc(c43)[C@@H]2C1` (some centres not stated), for which, in the data set with Rattus norvegicus [5], the result was inactive. The Activity in the data set on Rattus norvegicus [1] amounted to 93%. Further, the minimal effective dose in the data set on Rattus norvegicus [2] is 0.62 mg/kg. Besides, the ED50 was 2.1 mg/kg in the data set with Mus musculus, 19 mg/kg with Rattus norvegicus [3] and 0.8 mg/kg in the data set with Rattus norvegicus [4].

The term ED50 denotes the dose that gives a 50% effect, or the effect in half of the subjects.
